Results gathered from unrelated publications.
Protocols differ between the studies behind these lines.
Target: Casein kinase II subunit alpha' (CSNK2A2, Homo sapiens, UniProt P19784)

SMILES	test	setting	measurement	value
COc1cc2c(Nc3ccc(Br)cc3F)ncnc2cc1OCC1CCN(C)CC1	cell-free assay	0.5 µM	remaining signal	96.5%
O=C(Nc1cnn(-c2csc(C(=O)NC3COC3)c2)c1)Nc1c(F)cccc1Cl	enzyme activity, inhibitor	5 µM	remaining activity	96.6%
CC(C)(C)c1nc2c(s1)c1nc(N)ncc1c1ccc(NS(=O)(=O)c3c(F)cccc3F)c(F)c12	enzyme activity, inhibitor, radiometric	1 µM	remaining activity	94%
O=C(NC[C@@H]1[C@H]2CN(C(=O)OCc3cc(C(F)(F)F)cc(C(F)(F)F)c3)C[C@@H]12)c1ccc2[nH]nnc2c1	cell-free assay, competition with immobilised ligand	1 µM	remaining binding	92%
Nc1ncnc2occ(-c3ccc(NC(=O)Nc4cc(C(F)(F)F)ccc4F)cc3)c12	enzyme activity, inhibitor	20 µM	remaining activity	41%
COc1cc(Cl)c(C(=O)N[C@@H](CN[C@H]2CC[C@@H](N)CC2)Cc2ccc(C#N)cc2)cc1-c1ccc(CN[C@H](C)c2ccc(C)cc2)o1	enzyme activity, inhibitor	1 µM	remaining activity	106%
CCS(=O)(=O)c1cc2cc(C[C@](O)(CC(C)(C)c3ccc(F)cc3C(N)=O)C(F)(F)F)[nH]c2cn1	cell-free assay, competition with immobilised ligand	1 µM	remaining binding	92%
Cn1cnc(Br)c1C1=CN(c2ncnc3[nH]cnc23)CCS1	enzyme activity, inhibitor, radiometric	2 µM	inhibition	46.5%
CCN(CC)CCNC(=O)c1c(C)[nH]c(/C=C2\C(=O)Nc3ccc(F)cc32)c1C	enzyme activity, inhibitor	10 µM	inhibition	49%
COc1ccc2c(O[C@@H]3C[C@H]4C(=O)N[C@]5(C(=O)O)CC5/C=C\CCCCC[C@H](NC(=O)OC5CCCC5)C(=O)N4C3)cc(-c3csc(NC(=O)C(C)C)n3)nc2c1C (stereo partly drawn)	cell-free assay, competition with immobilised ligand	1 µM	remaining binding	100%
COc1cc2ncnc(Nc3ccc(Oc4ccccc4)cc3C)c2cc1OC	enzyme activity, inhibitor	1 µM	inhibition	7%
O=C(NCCCC1CCCCC1)c1ccc(CNC(=O)c2cnn(-c3ccccc3)c2C(F)(F)F)cc1	cell-free assay, competition with immobilised ligand	0.1 µM	remaining binding	88%
C=CC(=O)Nc1cc(Nc2nccc(Nc3cc(Cl)c(F)cc3C(C)(C)O)n2)c(OC)cc1N1CC[C@@H](N(C)C)C1	enzyme activity, inhibitor	1 µM	inhibition	-6%
CSc1cccnc1N1CCN(Cc2nc3ccccc3[nH]2)CC1	cell-free assay, competition with immobilised ligand	1 µM	remaining binding	100%
O=C1Nc2ccc(Cl)cc2C1=Cc1cc(Cl)c(O)c(Cl)c1	cell-free assay	0.5 µM	remaining signal	33.3%
CCN(CC)c1ccc(C2=NNC(=O)CC2C)cc1[N+](=O)[O-] (stereo not drawn)	enzyme activity, inhibitor	10 µM	remaining activity	103%
Cc1ccc(Nc2nccc(N(C)c3ccc4c(C)n(C)nc4c3)n2)cc1S(N)(=O)=O	enzyme activity, inhibitor	10 µM	inhibition	-14%
Cc1sc(C(=O)NC2COC2)cc1-n1cc(NC(=O)Nc2c(F)cccc2Cl)cn1	enzyme activity, inhibitor	10 µM	remaining activity	95.5%
CCCCNc1ncc2c(-c3ccc(F)cc3)nn(C[C@H]3CC[C@H](N)CC3)c2n1	target engagement in cells, inhibitor, chemoproteomics	20 mM	inhibition	-43.5%
CC(C)(O)[C@H]1CC[C@H](Nc2ccc3ncc(-c4cccc(C(F)(F)F)c4)n3n2)CC1	enzyme activity, inhibitor	1 µM	remaining activity	73.6%
CC(=O)C1=C(C)N(c2cccc(C(F)(F)F)c2)C(=O)N[C@@H]1c1ccc(C#N)nc1	cell-free assay, competition with immobilised ligand	1 µM	remaining binding	75.7%
COc1cccc2c(NCc3ccccc3)nc(-n3c(N)nc4ccccc43)nc12	target engagement in cells, inhibitor, chemoproteomics	20 mM	inhibition	-11.7%
O=C(Nc1cccnn1)N1CCC(=Cc2cccc(Oc3ccc(C(F)(F)F)cn3)c2)CC1	cell-free assay, competition with immobilised ligand	1 µM	remaining binding	100%
CNC(=O)c1cc(Oc2ccc(NC(=O)Nc3ccc(Cl)c(C(F)(F)F)c3)cc2)ccn1	enzyme activity, inhibitor	0.3 µM	inhibition	-33%
